According to ChEMBL document CHEMBL3525921, “Metabolic pathways of inhaled glucocorticoids by the CYP3A enzymes” (Drug Metab Dispos, 2013):

Assays:
Assay type in all cases: ADME
CYP3A4 = CYP3A4 (Homo sapiens, UniProt P08684); assay: Activity at recombinant CYP3A4 (unknown origin) assessed as half life at 1 uM by LC-MS analysis
In short: (§1)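 Recombinant P450 co-expressing P450 reductase and cytochrome b5, 10 pmol, with 1 μM substrate in 30 mM potassium phosphate (pH 7.4). Started with 1.3 mM NADPH at 37°C; no-NADPH negative controls. Samples at 0–20 min were quenched in cold acetonitrile with prednisolone internal standard and run by LC/MS, in triplicate. Parent/IS ratio vs time fitted to one-phase exponential decay; t1/2 = 0.69/kobs.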

Cytochrome P450 3A4 [1] = target: T1, Cytochrome P450 3A4 (Homo sapiens, UniProt P08684); assay: Drug metabolism assessed as recombinant CYP3A4 (unknown origin)-mediated keto-flunisolide metabolite retention time by MS/MS analysis; conditions: recombinant enzyme
In short: (§2)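 Metabolite profiling used 50 pmol recombinant P450 (with reductase and cytochrome b5) and 100 μM substrate in 30 mM potassium phosphate (pH 7.4). Reactions were started with 1.3 mM NADPH at 37°C, with no-NADPH negative controls. They were stopped with cold acetonitrile, deproteinized by centrifugation, and metabolites were extracted on C-18 cartridges for MS analysis.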

Cytochrome P450 3A7 = Cytochrome P450 3A7 (Homo sapiens, UniProt P24462); assay: Drug level of the compound assessed as recombinant CYP3A7 (unknown origin)-mediated metabolite formation treated with budesonide by MS/MS analysis; conditions: recombinant enzyme; in short: as §2
Cytochrome P450 3A4 [2] = target: T1, Cytochrome P450 3A4; assay: Drug level of the compound assessed as recombinant CYP3A4 (unknown origin)-mediated metabolite formation treated with budesonide by MS/MS analysis; conditions: recombinant enzyme; in short: as §2
Cytochrome P450 3A5 = Cytochrome P450 3A5 (Homo sapiens, UniProt P20815); assay: Drug level of the compound assessed as recombinant CYP3A5 (unknown origin)-mediated metabolite formation treated with budesonide by MS/MS analysis; conditions: recombinant enzyme; in short: as §2
Cytochrome P450 3A4 [3] = target: T1, Cytochrome P450 3A4; assay: Drug level of the compound assessed as recombinant CYP3A4 (unknown origin)-mediated metabolite formation treated with triamcinolone acetonide by MS/MS analysis; conditions: recombinant enzyme; in short: as §2
Cytochrome P450 3A4 [4] = target: T1, Cytochrome P450 3A4; assay: Drug metabolism assessed as recombinant CYP3A4 (unknown origin)-mediated delta6-triamcinolone acetonide metabolite retention time by MS/MS analysis; conditions: recombinant enzyme; in short: as §2
CYP3A5 = CYP3A5 (Homo sapiens, UniProt P20815); assay: Activity at recombinant CYP3A5 (unknown origin) assessed as half life at 1 uM by LC-MS analysis; in short: as §1
CYP3A7 = CYP3A7 (Homo sapiens, UniProt P24462); assay: Activity at recombinant CYP3A7 (unknown origin) assessed as half life at 1 uM by LC-MS analysis; in short: as §1
Cytochrome P450 3A4 [5] = target: T1, Cytochrome P450 3A4; assay: Drug metabolism assessed as recombinant CYP3A4 (unknown origin)-mediated 16alpha-hydroxy prednisolone metabolite formation by MS/MS analysis in presence of esterase inhibitor; conditions: recombinant enzyme
Cytochrome P450 3A4 [6] = target: T1, Cytochrome P450 3A4; assay: Drug metabolism assessed as recombinant CYP3A4 (unknown origin)-mediated delta6-budesonide metabolite formation by MS/MS analysis; conditions: recombinant enzyme; in short: as §2
Cytochrome P450 3A4 [7] = target: T1, Cytochrome P450 3A4; assay: Drug metabolism assessed as recombinant CYP3A4 (unknown origin)-mediated 6beta-hydroxy budesonide metabolite formation by MS/MS analysis; conditions: recombinant enzyme; in short: as §2
Cytochrome P450 3A4 [8] = target: T1, Cytochrome P450 3A4; assay: Drug metabolism assessed as recombinant CYP3A4 (unknown origin)-mediated 16alpha-hydroxy prednisolone metabolite formation by MS/MS analysis; conditions: recombinant enzyme
Cytochrome P450 3A4 [9] = target: T1, Cytochrome P450 3A4; assay: Drug metabolism assessed as recombinant CYP3A4 (unknown origin)-mediated 23-hydroxy budesonide metabolite formation by MS/MS analysis; conditions: recombinant enzyme; in short: as §2
Cytochrome P450 3A4 [10] = target: T1, Cytochrome P450 3A4; assay: Drug level of the compound assessed as recombinant CYP3A4 (unknown origin)-mediated metabolite formation treated with flunisolide by MS/MS analysis; conditions: recombinant enzyme; in short: as §2
Cytochrome P450 3A4 [11] = target: T1, Cytochrome P450 3A4; assay: Drug metabolism assessed as recombinant CYP3A4 (unknown origin)-mediated 21-carboxy flunisolide metabolite retention time by MS/MS analysis; conditions: recombinant enzyme; in short: as §2
Cytochrome P450 3A4 [12] = target: T1, Cytochrome P450 3A4; assay: Drug metabolism assessed as recombinant CYP3A4 (unknown origin)-mediated 21-carboxy triamcinolone acetonide metabolite retention time by MS/MS analysis; conditions: recombinant enzyme; in short: as §2
Cytochrome P450 3A4 [13] = target: T1, Cytochrome P450 3A4; assay: Drug metabolism assessed as recombinant CYP3A4 (unknown origin)-mediated delta6-flunisolide metabolite retention time by MS/MS analysis; conditions: recombinant enzyme; in short: as §2
Cytochrome P450 3A4 [14] = target: T1, Cytochrome P450 3A4; assay: Drug metabolism assessed as recombinant CYP3A4 (unknown origin)-mediated 6beta-hydroxy triamcinolone acetonide metabolite retention time by MS/MS analysis; conditions: recombinant enzyme; in short: as §2
Cytochrome P450 3A4 [15] = target: T1, Cytochrome P450 3A4; assay: Drug metabolism assessed as recombinant CYP3A4 (unknown origin)-mediated 21-nortriamcincolone acetonide metabolite retention time by MS/MS analysis; conditions: recombinant enzyme; in short: as §2
Cytochrome P450 3A4 [16] = target: T1, Cytochrome P450 3A4; assay: Drug metabolism assessed as recombinant CYP3A4 (unknown origin)-mediated 17beta-carboxy fluticasone propionate metabolite retention time by MS/MS analysis; conditions: recombinant enzyme; in short: as §2
Cytochrome P450 3A4 [17] = target: T1, Cytochrome P450 3A4; assay: Drug level of the compound assessed as recombinant CYP3A4 (unknown origin)-mediated metabolite formation treated with fluticasone propionate by MS/MS analysis; conditions: recombinant enzyme; in short: as §2
Cytochrome P450 3A4 [18] = target: T1, Cytochrome P450 3A4; assay: Drug metabolism assessed as recombinant CYP3A4 (unknown origin)-mediated 6beta-hydroxy, 21-carboxy triamcinolone acetonide metabolite retention time by MS/MS analysis; conditions: recombinant enzyme; in short: as §2

T1 sequence (P08684 whole entry): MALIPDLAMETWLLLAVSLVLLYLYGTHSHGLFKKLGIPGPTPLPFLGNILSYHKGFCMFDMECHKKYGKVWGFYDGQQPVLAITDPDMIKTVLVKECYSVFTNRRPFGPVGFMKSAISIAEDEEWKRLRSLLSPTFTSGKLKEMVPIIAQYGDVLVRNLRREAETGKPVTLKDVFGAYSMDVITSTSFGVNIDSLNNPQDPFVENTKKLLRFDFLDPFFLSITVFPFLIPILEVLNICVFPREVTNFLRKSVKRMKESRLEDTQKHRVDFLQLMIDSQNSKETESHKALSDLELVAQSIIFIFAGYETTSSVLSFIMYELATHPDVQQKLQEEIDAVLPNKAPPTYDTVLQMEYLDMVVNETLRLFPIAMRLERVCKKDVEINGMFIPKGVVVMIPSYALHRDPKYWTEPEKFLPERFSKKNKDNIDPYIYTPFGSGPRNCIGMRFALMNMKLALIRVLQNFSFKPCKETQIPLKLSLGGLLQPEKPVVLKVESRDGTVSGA
Sequence of CYP3A4 (P08684 whole entry): as above
Sequence of CYP3A5 (P20815 whole entry): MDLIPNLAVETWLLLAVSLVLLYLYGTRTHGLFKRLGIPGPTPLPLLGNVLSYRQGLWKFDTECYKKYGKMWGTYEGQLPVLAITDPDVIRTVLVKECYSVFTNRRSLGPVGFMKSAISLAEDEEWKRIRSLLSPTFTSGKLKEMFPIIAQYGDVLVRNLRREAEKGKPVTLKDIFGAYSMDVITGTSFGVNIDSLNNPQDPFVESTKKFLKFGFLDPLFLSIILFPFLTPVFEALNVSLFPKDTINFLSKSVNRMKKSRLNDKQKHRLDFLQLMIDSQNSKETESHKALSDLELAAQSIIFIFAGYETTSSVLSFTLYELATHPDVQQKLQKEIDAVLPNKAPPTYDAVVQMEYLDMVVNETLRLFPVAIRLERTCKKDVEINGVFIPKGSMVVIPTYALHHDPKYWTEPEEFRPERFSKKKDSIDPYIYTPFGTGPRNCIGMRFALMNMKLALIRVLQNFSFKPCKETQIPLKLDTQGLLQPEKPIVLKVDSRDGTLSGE
Sequence of Cytochrome P450 3A5 (P20815 whole entry): as above
Sequence of Cytochrome P450 3A7 (P24462 whole entry): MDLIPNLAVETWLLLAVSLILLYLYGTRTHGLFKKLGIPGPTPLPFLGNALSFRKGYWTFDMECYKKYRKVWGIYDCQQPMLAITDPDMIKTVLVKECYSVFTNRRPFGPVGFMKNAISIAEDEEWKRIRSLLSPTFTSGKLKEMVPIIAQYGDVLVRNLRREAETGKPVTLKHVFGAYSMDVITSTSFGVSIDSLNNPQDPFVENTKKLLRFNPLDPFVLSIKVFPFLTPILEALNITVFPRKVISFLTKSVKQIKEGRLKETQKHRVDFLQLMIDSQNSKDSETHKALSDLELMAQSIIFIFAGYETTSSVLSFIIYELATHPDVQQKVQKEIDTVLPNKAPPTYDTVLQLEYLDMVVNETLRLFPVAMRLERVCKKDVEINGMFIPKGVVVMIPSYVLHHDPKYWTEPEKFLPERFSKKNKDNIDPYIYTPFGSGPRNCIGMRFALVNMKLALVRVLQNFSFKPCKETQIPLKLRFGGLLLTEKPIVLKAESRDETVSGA
Sequence of CYP3A7 (P24462 whole entry): as above

SMILES: CC1(C)O[C@@H]2C[C@H]3[C@@H]4C[C@H](F)C5=CC(=O)C=C[C@]5(C)[C@H]4[C@@H](O)C[C@]3(C)[C@]2(C(=O)CO)O1 [FLUNISOLIDE]
- half-life at 1 µM (CYP3A4): 16 min
- Retention_time (Cytochrome P450 3A4 [1]): 15.8 min

SMILES: C[C@]12C=CC(=O)C=C1CC[C@@H]1[C@@H]2[C@@H](O)C[C@@]2(C)[C@H]1C[C@@H](O)[C@]2(O)C(=O)CO
- Drug metabolism (Cytochrome P450 3A7): metabolite_detected
- Drug metabolism (Cytochrome P450 3A4 [2]): metabolite_detected
- Drug metabolism (Cytochrome P450 3A5): metabolite_detected

SMILES: CC1(C)O[C@@H]2C[C@H]3[C@@H]4C=CC5=CC(=O)C=C[C@]5(C)[C@@]4(F)[C@@H](O)C[C@]3(C)[C@]2(C(=O)CO)O1
- Drug metabolism (Cytochrome P450 3A4 [3]): metabolite_detected
- Retention_time (Cytochrome P450 3A4 [4]): 19.1 min

SMILES: CC1(C)O[C@@H]2C[C@H]3[C@@H]4CCC5=CC(=O)C=C[C@]5(C)[C@@]4(F)[C@@H](O)C[C@]3(C)[C@]2(C(=O)CO)O1 [TRIAMCINOLONE ACETONIDE]
- half-life at 1 µM (CYP3A4): 12 min
- half-life at 1 µM (CYP3A5): 130 min
- half-life at 1 µM (CYP3A7): 213 min

SMILES: CCC(O)C1O[C@@H]2C[C@H]3[C@@H]4CCC5=CC(=O)C=C[C@]5(C)[C@H]4[C@@H](O)C[C@]3(C)[C@]2(C(=O)CO)O1 (stereo not given in full)
- Drug metabolism (Cytochrome P450 3A7): metabolite_detected
- Drug metabolism (Cytochrome P450 3A4 [2]): metabolite_detected
- Drug metabolism (Cytochrome P450 3A5): metabolite_detected

SMILES: CCCC1O[C@@H]2C[C@H]3[C@@H]4CCC5=CC(=O)C=C[C@]5(C)[C@H]4[C@@H](O)C[C@]3(C)[C@]2(C(=O)CO)O1 (stereo not given in full) [BUDESONIDE]
- Drug metabolism (Cytochrome P450 3A4 [5]): metabolite_not_detected
- half-life at 1 µM (CYP3A4): 11 min
- Drug metabolism (Cytochrome P450 3A4 [6]): metabolite_detected
- Drug metabolism (Cytochrome P450 3A4 [7]): metabolite_detected
- half-life at 1 µM (CYP3A5): 40 min
- Drug metabolism (Cytochrome P450 3A4 [8]): metabolite_detected
- Drug metabolism (Cytochrome P450 3A4 [9]): metabolite_detected
- half-life at 1 µM (CYP3A7): 71 min

SMILES: CC1(C)O[C@@H]2C[C@H]3[C@@H]4C[C@H](F)C5=CC(=O)C=C[C@]5(C)[C@H]4[C@@H](O)C[C@]3(C)[C@]2(C(=O)C(=O)O)O1
- Drug metabolism (Cytochrome P450 3A4 [10]): metabolite_detected
- Retention_time (Cytochrome P450 3A4 [11]): 23.1 min

SMILES: CCCC1O[C@@H]2C[C@H]3[C@@H]4C=CC5=CC(=O)C=C[C@]5(C)[C@H]4[C@@H](O)C[C@]3(C)[C@]2(C(=O)CO)O1 (stereo not given in full)
- Drug metabolism (Cytochrome P450 3A7): metabolite_detected
- Drug metabolism (Cytochrome P450 3A4 [2]): metabolite_detected
- Drug metabolism (Cytochrome P450 3A5): metabolite_detected

SMILES: CC1(C)O[C@@H]2C[C@H]3[C@@H]4CCC5=CC(=O)C=C[C@]5(C)[C@@]4(F)[C@@H](O)C[C@]3(C)[C@]2(C(=O)C(=O)O)O1
- Drug metabolism (Cytochrome P450 3A4 [3]): metabolite_detected
- Retention_time (Cytochrome P450 3A4 [12]): 23.7 min

SMILES: CC1(C)O[C@@H]2C[C@H]3[C@@H]4CC(=O)C5=CC(=O)C=C[C@]5(C)[C@H]4[C@@H](O)C[C@]3(C)[C@]2(C(=O)CO)O1
- Drug metabolism (Cytochrome P450 3A4 [10]): metabolite_detected

SMILES: CCCC1O[C@@H]2C[C@H]3[C@@H]4C[C@@H](O)C5=CC(=O)C=C[C@]5(C)[C@H]4[C@@H](O)C[C@]3(C)[C@]2(C(=O)CO)O1 (stereo not given in full)
- Drug metabolism (Cytochrome P450 3A7): metabolite_detected
- Drug metabolism (Cytochrome P450 3A4 [2]): metabolite_detected
- Drug metabolism (Cytochrome P450 3A5): metabolite_detected

SMILES: CC1(C)O[C@@H]2C[C@H]3[C@@H]4C=C(F)C5=CC(=O)C=C[C@]5(C)[C@H]4[C@@H](O)C[C@]3(C)[C@]2(C(=O)CO)O1
- Retention_time (Cytochrome P450 3A4 [13]): 20.6 min
- Drug metabolism (Cytochrome P450 3A4 [10]): metabolite_detected

SMILES: CC1(C)O[C@@H]2C[C@H]3[C@@H]4C[C@@H](O)C5=CC(=O)C=C[C@]5(C)[C@@]4(F)[C@@H](O)C[C@]3(C)[C@]2(C(=O)CO)O1
- Retention_time (Cytochrome P450 3A4 [14]): 14.9 min
- Drug metabolism (Cytochrome P450 3A4 [3]): metabolite_detected

SMILES: CC1(C)O[C@@H]2C[C@H]3[C@@H]4CCC5=CC(=O)C=C[C@]5(C)[C@@]4(F)[C@@H](O)C[C@]3(C)[C@]2(C(=O)O)O1
- Drug metabolism (Cytochrome P450 3A4 [3]): metabolite_detected
- Retention_time (Cytochrome P450 3A4 [15]): 18.9 min

SMILES: CCC(=O)O[C@]1(C(=O)O)[C@H](C)C[C@H]2[C@@H]3C[C@H](F)C4=CC(=O)C=C[C@]4(C)[C@@]3(F)[C@@H](O)C[C@@]21C
- Retention_time (Cytochrome P450 3A4 [16]): 19.7 min
- Drug metabolism (Cytochrome P450 3A4 [17]): metabolite_detected

SMILES: CC1(C)O[C@@H]2C[C@H]3[C@@H]4C[C@@H](O)C5=CC(=O)C=C[C@]5(C)[C@@]4(F)[C@@H](O)C[C@]3(C)[C@]2(C(=O)C(=O)O)O1
- Drug metabolism (Cytochrome P450 3A4 [3]): metabolite_detected
- Retention_time (Cytochrome P450 3A4 [18]): 16.4 min

SMILES: CCC(=O)O[C@]1(C(=O)SCF)[C@H](C)C[C@H]2[C@@H]3C[C@H](F)C4=CC(=O)C=C[C@]4(C)[C@@]3(F)[C@@H](O)C[C@@]21C [FLUTICASONE PROPIONATE]
- half-life at 1 µM (CYP3A4): 0.86 min
- half-life at 1 µM (CYP3A5): 16 min
- half-life at 1 µM (CYP3A7): 58 min
